# According to the M2OR odorant receptor database:
# Molecular target: T1, Or1m1 (Mus musculus) (UniProt Q8VFM9)
# T1 sequence (whole entry): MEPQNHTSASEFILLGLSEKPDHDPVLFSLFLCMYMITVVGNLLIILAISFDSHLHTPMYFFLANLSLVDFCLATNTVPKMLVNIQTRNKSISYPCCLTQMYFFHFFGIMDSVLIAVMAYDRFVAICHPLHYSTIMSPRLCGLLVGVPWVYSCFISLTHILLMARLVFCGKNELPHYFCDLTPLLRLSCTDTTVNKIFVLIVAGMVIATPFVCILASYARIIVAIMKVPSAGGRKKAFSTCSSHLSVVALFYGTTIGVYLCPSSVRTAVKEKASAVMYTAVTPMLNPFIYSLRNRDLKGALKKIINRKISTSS
# Conditions: stereoisomer not certain
# Summary of the method: (§1)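 Transient luciferase assays in mammalian cell lines were common, though methods varied by source. The values come from published papers and their supplementary material, with extra details from the original authors when needed. Responsive refers to a measured signal the original authors judged statistically different from baseline, and non-responsive (inactive) to the remainder.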
# 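Further: active if original authors judged signal statistically different from baseline.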
row,SMILES,odorant receptor agonist call
1,CCc1nccnc1CC,inactive
2,COc1nccnc1C(C)C,inactive
3,COc1cnccn1,inactive
4,CCc1ncc(C)nc1CC,inactive
5,CCC(C)c1nccnc1OC (configuration not stated),inactive

# Molecular target: T2, Or2c1 (Mus musculus) (UniProt P23275)
# T2 sequence (whole entry): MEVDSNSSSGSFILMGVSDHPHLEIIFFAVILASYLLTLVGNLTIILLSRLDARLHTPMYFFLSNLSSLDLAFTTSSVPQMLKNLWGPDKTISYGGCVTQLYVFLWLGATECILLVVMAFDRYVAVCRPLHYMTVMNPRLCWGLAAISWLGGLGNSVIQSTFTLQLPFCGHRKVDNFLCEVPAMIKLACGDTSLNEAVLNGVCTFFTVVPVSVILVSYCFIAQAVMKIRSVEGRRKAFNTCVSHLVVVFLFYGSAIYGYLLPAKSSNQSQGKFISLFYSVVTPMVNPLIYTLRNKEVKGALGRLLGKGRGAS
# Conditions: stereoisomer not certain
# Summary of the method: as §1
row,SMILES,odorant receptor agonist call
1,CCCCCCC(=O)[O-].[H+],inactive
2,CCCCCO,inactive
3,CCCCOC(=O)C(C)OC(=O)CCC (configuration not stated),inactive
4,O=c1ccc2ccccc2o1,inactive
5,CCC(C(=O)O)c1ccccc1 (configuration not stated),inactive

# Molecular target: T3, Or5an6 (Mus musculus) (UniProt Q8VFV4)
# T3 sequence (whole entry): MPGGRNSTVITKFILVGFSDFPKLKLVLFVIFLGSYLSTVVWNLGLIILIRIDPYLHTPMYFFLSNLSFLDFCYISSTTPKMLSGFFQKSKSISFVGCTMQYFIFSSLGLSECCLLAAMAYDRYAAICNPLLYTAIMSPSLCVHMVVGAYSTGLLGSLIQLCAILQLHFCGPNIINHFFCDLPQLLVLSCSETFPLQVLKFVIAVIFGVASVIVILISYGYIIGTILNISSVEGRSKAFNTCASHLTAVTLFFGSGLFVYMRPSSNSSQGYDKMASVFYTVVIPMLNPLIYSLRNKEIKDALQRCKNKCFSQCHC
# Conditions: stereoisomer not certain
# Summary of the method: as §1
row,SMILES,odorant receptor agonist call
1,CCC(=O)OCC(C)(C)OC(C)C1CCCC(C)(C)C1 (configuration not stated),active
2,CCCCCCCC(=O)CCCCCCC,active
3,O=C1CCCCCCCCCC1,inactive
4,O=C1CCCCCC=CCCCCCCCCO1,active
5,O=C1CCCCCCCCCCCCCC1,active
6,CC1C(C)(C)C2=C(C(=O)CCC2)C1(C)C (configuration not stated),inactive
7,CC1CC=CCCCCCCCCC(=O)C1 (configuration not stated),active
8,O=C1CCCCCCCCC1,active
9,O=C1CCCCCCC=CCCCCCCC1,active
10,O=C1C=CCCCCCCCCCCCCO1,active
11,CC1CCCCCCCCCCCC(=O)C1 (configuration not stated),active
12,O=C1CCCC=CCCCCCCCCCC1,active
13,CCCCCCCCCCCCCC(C)=O,active

# Molecular target: T4, Or5ar1 (Mus musculus) (UniProt Q8VGS3)
# T4 sequence (whole entry): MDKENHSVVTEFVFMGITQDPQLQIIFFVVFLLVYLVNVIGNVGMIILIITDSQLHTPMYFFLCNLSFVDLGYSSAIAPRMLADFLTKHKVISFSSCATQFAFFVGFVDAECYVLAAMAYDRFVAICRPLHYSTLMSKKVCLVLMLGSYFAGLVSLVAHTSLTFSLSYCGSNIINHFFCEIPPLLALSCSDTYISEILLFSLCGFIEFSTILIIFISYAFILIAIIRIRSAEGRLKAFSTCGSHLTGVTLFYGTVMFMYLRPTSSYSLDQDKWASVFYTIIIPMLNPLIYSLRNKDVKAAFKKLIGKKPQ
# Conditions: stereoisomer not certain
# Summary of the method: as §1
row,SMILES,odorant receptor agonist call
1,CCCCCCC(=O)[O-].[H+],inactive
2,CCCCCO,inactive
3,CCCCOC(=O)C(C)OC(=O)CCC (configuration not stated),inactive
4,CCc1nccnc1CC,inactive
5,COc1nccnc1C(C)C,inactive
6,COc1cnccn1,inactive
7,O=c1ccc2ccccc2o1,inactive
8,CCC(C(=O)O)c1ccccc1 (configuration not stated),inactive
9,CCc1ncc(C)nc1CC,inactive
10,CCC(C)c1nccnc1OC (configuration not stated),inactive

# Molecular target: T5, Or5k16 (Mus musculus) (UniProt Q7TS48)
# T5 sequence (whole entry): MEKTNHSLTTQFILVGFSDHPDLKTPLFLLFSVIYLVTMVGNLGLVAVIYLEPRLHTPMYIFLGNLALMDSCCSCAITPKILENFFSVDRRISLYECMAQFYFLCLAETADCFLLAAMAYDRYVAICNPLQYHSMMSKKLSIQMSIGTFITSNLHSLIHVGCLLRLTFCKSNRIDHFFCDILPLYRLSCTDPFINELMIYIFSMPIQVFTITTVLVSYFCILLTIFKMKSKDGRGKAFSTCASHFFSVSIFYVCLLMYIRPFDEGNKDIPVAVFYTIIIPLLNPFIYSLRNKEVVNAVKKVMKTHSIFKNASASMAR
# Conditions: stereoisomer not certain
# Summary of the method: as §1
row,SMILES,odorant receptor agonist call
1,Cc1cnccn1,inactive
2,Cc1cncc(C)n1,inactive
3,CCc1nccnc1CC,inactive
4,COc1nccnc1C(C)C,inactive
5,CC(=O)c1nccnc1C,inactive
6,COc1cnccn1,inactive
7,CCc1nccnc1C,inactive
8,Cc1cnc(C)cn1,inactive
9,CC1CCc2nccnc21 (configuration not stated),inactive
10,C=Cc1cnccn1,inactive
11,CCc1ncc(C)nc1CC,inactive
12,CCC(C)c1nccnc1OC (configuration not stated),inactive
13,COc1nccnc1CC(C)C,inactive
14,CCc1cnc(C)c(C)n1,active
15,CCc1nccnc1C(C)=O,inactive
16,Cc1nccnc1C,inactive
17,CC(=O)c1cnccn1,inactive
18,CCc1nccnc1OC,inactive
19,COC1=C(C)OC(C)C1=O (configuration not stated),inactive
